From ChEMBL document CHEMBL1140865, “Studies on anti-HIV quinolones: new insights on the C-6 position” (Bioorg Med Chem, 2009)
Values after ≈ are worked out from the molar mass of the structure shown.

Legend:
[1] = Selectivity index, ratio of CC50 for human MT4 cells to EC50 for HIV 3B; assay type: toxicity, cell-based; settings: read-out: Ratio CC50/EC50
[2] = Selectivity index, ratio of CC50 for human MT4 cells to EC50 for HIV ROD; assay type: toxicity, cell-based; settings: read-out: Ratio CC50/EC50
[3] = tested on: Human immunodeficiency virus; test: Antiviral activity against HIV 3B in human MT4 cells assessed as inhibition of virus-induced cytopathogenicity by MTT assay; assay type: functional, organism-based; settings: Human immunodeficiency virus 1, 3B
How it was run: (§1)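 MT-4 cells resuspended at 6 × 10⁵ cells/mL, infected with HIV-1 IIIB or HIV-2 ROD at 100–300 CCID50, serial 5-fold compound dilutions. After 5 days, viability read by MTT reduction at 540 and 690 nm, median OD of three wells. EC50 = concentration giving 50% protection from viral cytopathic effect; mean ± SD of three separate experiments.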

[4] = tested on: Human immunodeficiency virus; test: Antiviral activity against HIV ROD in human MT4 cells assessed as inhibition of virus-induced cytopathogenicity by MTT assay; assay type: functional, organism-based; settings: Human immunodeficiency virus 2, ROD; how it was run: as §1
[5] = Selectivity index, ratio of IC50 for human PBMC to IC50 for HIV 3B
[6] = Cytotoxicity against mock-infected human MT4 cells by MTT assay; assay type: cell-based
How it was run: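 Mock-infected MT-4 cells (6 × 10⁵ cells/mL) exposed to serial 5-fold compound dilutions in parallel with infected cultures. After 5 days, viability measured by MTT formazan absorbance (540 and 690 nm; median OD of three wells). CC50 = concentration reducing OD540 of mock-infected control by 50%; mean ± SD of three separate experiments.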

[7] = tested on: Human immunodeficiency virus; test: Antiviral activity against HIV 3B in PHA-stimulated human PBMC assessed as inhibition of p24 antigen production by ELISA; assay type: functional, organism-based; settings: Human immunodeficiency virus 1, 3B
How it was run: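 PBMCs from healthy donors isolated by density centrifugation, PHA-stimulated 3 days, washed, plated at 2 × 10⁵ per 200 µL with serial compound dilutions and infected with HIV at 1000 CCID50 per mL. On day 4, supernatant partly replaced with fresh compound-containing medium. At day 7, p24 in supernatant measured by ELISA. EC50 = 50% inhibition of p24; mean ± SD, at least two experiments.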

[8] = Cytotoxicity against mock-infected human PBMC; assay type: cell-based
How it was run: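 Mock-infected PHA-stimulated PBMCs cultured with serial compound dilutions. Viability determined by trypan blue exclusion. CC50 = concentration reducing viability by 50%; mean ± SD of at least two separate experiments.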

| Structure (SMILES) | selectivity ratio [1] | selectivity ratio [2] | EC50 [3] | EC50 [4] | Ratio CC50/EC50 [5] | CC50 [6] | EC50 [7] | CC50 [8] |
| --- | --- | --- | --- | --- | --- | --- | --- | --- |
| Cn1cc(C(=O)O)c(=O)c2cc(N)c(N3CCN(c4ccccn4)CC3)cc21 | 15 | 10 | 0.058 µg/mL (≈ 0.153 µM) | 0.097 µg/mL (≈ 0.256 µM) | – | – | – | – |
| Cn1cc(C(=O)O)c(=O)c2cc(O)c(N3CCN(c4ccc5ccccc5n4)CC3)cc21 | 6 | 14 | 0.08 µg/mL (≈ 0.186 µM) | 0.033 µg/mL (≈ 0.0767 µM) | 7 | 0.47 µg/mL (≈ 1.09 µM) | 0.26 µg/mL (≈ 0.604 µM) | 1.91 µg/mL (≈ 4.44 µM) |
| Cn1cc(C(=O)O)c(=O)c2cc(O)c(N3CCN(c4cccc(C(F)(F)F)c4)CC3)cc21 | – | – | ≥ 1.13 µg/mL | ≥ 0.133 µg/mL | 4 | 1.13 µg/mL (≈ 2.53 µM) | 0.4 µg/mL (≈ 0.894 µM) | 1.61 µg/mL (≈ 3.6 µM) |
| Cn1cc(C(=O)O)c(=O)c2cc(O)c(N3CCN(c4nc5ccccc5s4)CC3)cc21 | < 1 | < 1 | > 0.02 µg/mL | > 0.02 µg/mL | – | 0.02 µg/mL (≈ 0.0458 µM) | – | – |
| Cn1cc(C(=O)O)c(=O)c2cc(O)c(N3CCN(c4cnccn4)CC3)cc21 | < 1 | < 1 | > 125 µg/mL | > 125 µg/mL | – | > 125 µg/mL | – | – |
| Cn1cc(C(=O)O)c(=O)c2cc(C(F)(F)F)c(N3CCN(c4nc5ccccc5s4)CC3)cc21 | < 1 | < 1 | > 0.54 µg/mL | > 0.54 µg/mL | – | 0.54 µg/mL (≈ 1.11 µM) | – | – |
| Cn1cc(C(=O)O)c(=O)c2cc(C(F)(F)F)c(N3CCN(c4ccccn4)CC3)cc21 | < 1 | < 1 | > 13.9 µg/mL | > 13.9 µg/mL | – | 13.9 µg/mL (≈ 32.2 µM) | – | – |
| Cn1cc(C(=O)O)c(=O)c2cc(C(F)(F)F)c(N3CCN(c4cccc(C(F)(F)F)c4)CC3)cc21 | < 1 | < 1 | > 1.65 µg/mL | > 1.65 µg/mL | – | 1.65 µg/mL (≈ 3.3 µM) | – | – |
| COc1cc2c(=O)c(C(=O)O)cn(C)c2cc1N1CCN(c2ccccn2)CC1 | 5 | 6.5 | 0.47 µg/mL (≈ 1.19 µM) | 0.4 µg/mL (≈ 1.01 µM) | 5 | 2.55 µg/mL (≈ 6.47 µM) | 1.78 µg/mL (≈ 4.51 µM) | 8.46 µg/mL (≈ 21.4 µM) |
| COc1cc2c(=O)c(C(=O)O)cn(C)c2cc1N1CCN(c2nc3ccccc3s2)CC1 | < 1 | < 1 | > 0.05 µg/mL | > 0.05 µg/mL | – | 0.05 µg/mL (≈ 0.111 µM) | – | – |
| Cn1cc(C(=O)O)c(=O)c2cc(O)c(N3CCN(c4ccccn4)CC3)cc21 | > 68 | > 96 | 1.85 µg/mL (≈ 4.86 µM) | 1.31 µg/mL (≈ 3.44 µM) | >=44 | > 125 µg/mL | 0.39 µg/mL (≈ 1.03 µM) | ≥ 17.2 µg/mL |
| Cc1ccnc2c1NC(=O)c1cccnc1N2C1CC1 [NEVIRAPINE] | > 176 | – | 0.023 µg/mL (≈ 0.0864 µM) | > 4 µg/mL | – | > 4 µg/mL | – | – |
| Cc1cn([C@H]2C[C@H](N=[N+]=[N-])[C@@H](CO)O2)c(=O)[nH]c1=O [ZIDOVUDINE] | 1340 | 2480 | 0.0015 µg/mL (≈ 0.00561 µM) | 0.0008 µg/mL (≈ 0.00299 µM) | – | 2.01 µg/mL (≈ 7.52 µM) | – | – |
